Active and inactive are the calls of the source.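 Rule for the calls, unless noted: active = inhibition at or above 50% at 10 µM; inactive = inhibition below 50%.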
Key:
[1] = inhibitors of TNFa-induced NFkB p65 translocation, primary screen, imaging, HUVEC, MLSMR starter and 10KST1 sets (AID 438;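 active = inhibition above 20% together with a positive visual image hit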;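 note: compound added about 3h40 before a 20 min TNFalpha stimulation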;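 for inhibition: signal is the nuclear over cytoplasmic p65 intensity ratio per well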); conditions: HUVEC TNFa-induced p65 nuclear translocation; cell count: measured here: nuclei count (cytotoxicity indicator), at 2.08 µM; inhibition: at 2 µM, stronger effect = higher value, 0% TNFa-plus-vehicle, 100% no-TNFa wells
[2] = inhibitors of mutant huntingtin aggregation, primary screen, imaging, exon1htt(103Q)mCFP cells, high-content imaging (AID 483;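 active = visual image review flags a hit and inhibition of aggregation exceeds 20%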;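 note: compound exposure lasted 3 days before fixation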;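 for nuclei count: percent of the per-plate median nuclei count of sample wells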); conditions: exon1htt(103Q)mCFP cell line, aggregate imaging, at 2 µM; inhibition of aggregation: stronger effect = higher value; nuclei count: measured here: cell count, toxicity
[3] = inhibitors of E-selectin induction by TNFa, primary screen, imaging, HUVEC, immunofluorescence, MLSMR starter and 10KST1 sets (AID 487;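 active = visually confirmed hit in the image check and inhibition above 20%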;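 for inhibition: signal is fraction of cell area covered by stained E-selectin grains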;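 for nuclei count: 100% = median nuclei count of all wells on the same plate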); conditions: HUVEC TNFalpha-induced E-selectin immunofluorescence imaging, at 2 µM; inhibition: stronger effect = higher value; nuclei count: measured here: cell number, toxicity
[4] = target: Voltage-gated potassium channel subunit beta-2 (Rattus norvegicus) (UniProt P62483); test: KvBeta enzyme negative modulators, primary screen, biochemical, NADPH fluorescence (AID 622;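 active = fluorescence slope higher than the sample average by over 3 SD, cut at about -0.22 in these data, passing the limit was not always enough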;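 note: slope of raw intensity against log time taken from 70 to 1610 s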); conditions: recombinant KvBeta, 4-cyanobenzaldehyde reduction, at 10 µM, stronger effect = higher value
Chain of Voltage-gated potassium channel subunit beta-2 (Rattus norvegicus) (P62483 whole entry, looked up): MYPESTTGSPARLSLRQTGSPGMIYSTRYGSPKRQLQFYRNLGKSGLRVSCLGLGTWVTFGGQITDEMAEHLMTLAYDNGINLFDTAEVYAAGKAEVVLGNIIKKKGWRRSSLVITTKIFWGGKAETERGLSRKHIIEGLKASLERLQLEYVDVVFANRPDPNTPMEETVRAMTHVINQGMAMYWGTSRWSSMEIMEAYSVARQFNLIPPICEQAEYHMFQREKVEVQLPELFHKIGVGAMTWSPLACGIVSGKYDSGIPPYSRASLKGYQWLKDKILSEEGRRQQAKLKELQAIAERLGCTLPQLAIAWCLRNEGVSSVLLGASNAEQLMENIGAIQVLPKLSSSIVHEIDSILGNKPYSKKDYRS

[5] = target: Voltage-gated potassium channel subunit beta-2 (Rattus norvegicus) (UniProt P62483); test: KvBeta positive modulators, primary screen, biochemical, NADPH fluorescence (AID 623;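 active = NADPH fluorescence slope more negative than the mean of all samples by about 3 SD, 99.7% confidence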;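 note: fluorescence intensity change per second fitted from 20 to 320 s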); conditions: Recombinant KvBeta, NADPH fluorescence decrease slope, 10 min; at 10 µM; stronger effect = lower value
[6] = target: Muscarinic acetylcholine receptor M4 (Homo sapiens) (UniProt P08173); test: compounds altering M4/GIRK thallium flux, either direction, primary screen, M4 allosteric agonist project, cell-based, HEK293 M4/GIRK, BTC-AM (AID 625;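 active = fluorescence slope after compound addition differing from the mean of all tested samples at 99.7% confidence, mostly higher but some lower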;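 note: thallium influx through GIRK channels coupled to M4 in HEK293 cells with BTC-AM dye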); conditions: at 10 µM, actives lie on both sides
Chain of Muscarinic acetylcholine receptor M4 (Homo sapiens) (P08173 whole entry, looked up): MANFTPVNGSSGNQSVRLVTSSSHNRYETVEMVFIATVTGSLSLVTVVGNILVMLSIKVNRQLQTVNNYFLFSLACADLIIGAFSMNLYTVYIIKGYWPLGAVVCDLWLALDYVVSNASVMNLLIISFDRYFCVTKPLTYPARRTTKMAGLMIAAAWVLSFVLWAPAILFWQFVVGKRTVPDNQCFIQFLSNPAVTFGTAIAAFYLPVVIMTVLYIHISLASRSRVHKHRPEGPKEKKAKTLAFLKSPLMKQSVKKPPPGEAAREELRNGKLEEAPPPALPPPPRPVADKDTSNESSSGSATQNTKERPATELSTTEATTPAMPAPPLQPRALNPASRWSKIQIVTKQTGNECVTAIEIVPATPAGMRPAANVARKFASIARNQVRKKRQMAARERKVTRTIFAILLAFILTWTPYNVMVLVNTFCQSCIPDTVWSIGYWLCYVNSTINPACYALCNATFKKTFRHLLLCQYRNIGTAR
How it was run: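 Material: HEK293 cells with M4 receptor and GIRK channels; Times: cells overnight at 37 °C, BTC-AM loading 1 h, reads 2 min total; Technique: kinetic BTC-AM fluorescence sampled at 1 Hz, 10 s pre-addition baseline; Read-out basis: slope over 15–24 s of trace normalized to starting intensity; Controls: carbachol positive, DMSO negative.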

[7] = inhibitors of Sendai virus-induced IRF3 signaling, primary screen, TLR/RLR signaling modifier project, cell-based, Sendai virus stimulus, luciferase, 10K MLSCN set (AID 602276); conditions: HEK293 RL24 IRF3 luciferase reporter, at 10 µM, stronger effect = higher value;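 note: firefly luciferase from ISG56 promoter only with Renilla not read in this screen; 0% = Sendai virus plus DMSO and 100% = medium plus DMSO without virus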
[8] = inhibitors of poly I:C-induced TLR3 signaling, primary screen, cell-based, poly I:C stimulus, luciferase, 10K MLSCN set (AID 602277;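 active = inhibition of the reporter signal at or above 50%; inactive = inhibition below 50%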); conditions: HEK293-TLR3 RL24 IRF3 luciferase reporter, at 10 µM, stronger effect = higher value

SMILES	cell count [1]	inhibition [1]	inhibition of aggregation [2]	nuclei count [2] [%]	inhibition [3]	nuclei count [3] [%]	fluorescence slope [4]	NADPH fluorescence slope [5]	fluorescence slope [6]	inhibition [7]	inhibition [8]
CCN1C(=O)/C(=C/N2CCc3ccccc32)SC1=S	382	1.8% (inactive)	-22.3% (inactive)	117	-1.2% (inactive)	100	-0.403 (inactive)	-2.8e-05 (inactive)	0.00654 (inactive)	-26.3% (inactive)	-99.1% (inactive)
COc1cc(OC)cc(-c2nc3nc(C)c(CCC(=O)O)c(C)n3n2)c1	681	-14.6% (inactive)	0.2% (inactive)	111	46.5% (inactive)	97.4	-0.522 (inactive)	-3.8e-05 (inactive)	0.00535 (inactive)	21.9% (inactive)	28.4% (inactive)
Cc1ccccc1CS(=O)(=O)CCC(=O)N1CCN(c2ccc(N3CCOCC3)nn2)CC1	318	-0.9% (inactive)	-19.9% (inactive)	81	-146% (inactive)	87.2	-0.424 (inactive)	-8.7e-08 (inactive)	0.00541 (inactive)	3.04% (inactive)	12.2% (inactive)
Cc1nnc(SCc2cnc(-c3ccccc3)o2)[nH]c1=O	332	-2.2% (inactive)	12.4% (inactive)	92.7	-82.5% (inactive)	118	-0.591 (inactive)	-1.9e-05 (inactive)	0.00323 (inactive)	10.2% (inactive)	12.4% (inactive)
O=C(Cc1c(O)c2ccccc2[nH]c1=O)NCc1ccc(F)cc1	251	4.3% (inactive)	18.1% (inactive)	61.3	-25.6% (inactive)	115	-0.544 (inactive)	-2e-05 (inactive)	0.00681 (inactive)	20.7% (inactive)	24.8% (inactive)
COc1ccc(S(=O)(=O)NC(CC(=O)NCc2ccco2)c2ccco2)cc1 (stereo unspecified)	621	8.2% (inactive)	0.5% (inactive)	114	-67.3% (inactive)	97.1	-0.566 (inactive)	-3e-05 (inactive)	0.00653 (inactive)	19.3% (inactive)	20.6% (inactive)
Clc1ccc(SCCn2ccnc2)cc1	481	10.1% (inactive)	-7.9% (inactive)	104	-245% (inactive)	137	-0.325 (inactive)	-2.6e-05 (inactive)	0.00636 (inactive)	2.29% (inactive)	5.02% (inactive)
CC1Cc2ccccc2N1C(=O)Cc1cccs1 (stereo unspecified)	275	-3.1% (inactive)	33.8% (inactive)	74.7	18.4% (inactive)	93.7	-0.504 (inactive)	-3.6e-05 (inactive)	0.00407 (inactive)	7.14% (inactive)	-1.13% (inactive)
O=C(O)c1cc2c([nH]c1=O)CCCC2	661	-18.4% (inactive)	24.5% (inactive)	96.3	-0.2% (inactive)	100	-0.585 (inactive)	2.3e-05 (inactive)	0.00466 (inactive)	13.7% (inactive)	24.4% (inactive)
CCC(C)n1[nH]c(=O)c2c(C)cc(C)nc21 (stereo unspecified)	405	1.8% (inactive)	2.2% (inactive)	101	-50.1% (inactive)	108	-0.565 (inactive)	-5.9e-05 (inactive)	0.00534 (inactive)	6.37% (inactive)	15.3% (inactive)
CCOC(=O)CSc1nc2cc(C(=O)NCc3ccco3)ccc2c(=O)n1-c1ccc(F)cc1	329	7.7% (inactive)	-7.1% (inactive)	104	7.7% (inactive)	92.9	-0.481 (inactive)	0.000117 (inactive)	0.00969 (inactive)	-7.4% (inactive)	-0.0676% (inactive)
O=C(CN1C(=O)CC(c2ccccc2)=Nc2ccccc21)NCc1ccco1	255	-21.4% (inactive)	6.1% (inactive)	74	27.6% (inactive)	77.1	-0.546 (inactive)	-4.6e-05 (inactive)	0.00578 (inactive)	17.2% (inactive)	18.1% (inactive)
CC1CCN(C(=O)CSc2nnc(-c3cccnc3)n2C2CCCCC2)CC1	463	-5.1% (inactive)	6.5% (inactive)	121	-34.6% (inactive)	134	-0.471 (inactive)	-2.5e-05 (inactive)	0.00469 (inactive)	18.4% (inactive)	16.9% (inactive)
O=C(CCn1nc(-c2ccc(Cl)cc2)ccc1=O)N1CCN(c2ccccn2)CC1	244	-0.9% (inactive)	26.9% (inactive)	100	36.1% (inactive)	98.7	-0.582 (inactive)	-8.6e-06 (inactive)	0.00547 (inactive)	7.53% (inactive)	10.9% (inactive)
CCOc1ncccc1C(=O)Nc1ccc2c(C)cc(=O)oc2c1	585	5.8% (inactive)	10% (inactive)	92.5	-26.9% (inactive)	96.9	-0.535 (inactive)	-3.1e-05 (inactive)	0.00712 (inactive)	10.1% (inactive)	4.34% (inactive)
CCOC(=O)c1ccc(NC(=O)NC(C)C2CCCO2)cc1 (stereo unspecified)	352	-12.3% (inactive)	-23.9% (inactive)	101	-94.9% (inactive)	86.6	-0.462 (inactive)	2e-05 (inactive)	0.00652 (inactive)	-13% (inactive)	98.6% (active)
CCOC(=O)N1CCN(C(=O)C(NS(=O)(=O)c2cccc3nsnc23)c2ccccc2)CC1 (stereo unspecified)	588	1.5% (inactive)	13.3% (inactive)	106	51.1% (inactive)	81.6	-0.599 (inactive)	1.3e-05 (inactive)	0.0056 (inactive)	3.16% (inactive)	9.73% (inactive)
CCOc1cc(C2C(C#N)=C(N)OC(C)=C2C(C)=O)cc(Br)c1O (stereo unspecified)	235	11% (inactive)	-9.7% (inactive)	95.5	-29.3% (inactive)	97.7	-0.252 (inactive)	-2.9e-05 (inactive)	0.00684 (inactive)	12.3% (inactive)	20.1% (inactive)
CCCNS(=O)(=O)c1ccc(OCC(=O)Nc2ccccc2F)cc1	408	8.2% (inactive)	-23% (inactive)	99.5	-57.2% (inactive)	100	-0.557 (inactive)	-2.6e-05 (inactive)	0.00506 (inactive)	19.7% (inactive)	15.2% (inactive)
CSc1cccc(NC(=O)C2CCN(S(C)(=O)=O)CC2)c1	248	3.5% (inactive)	16.4% (inactive)	80.7	-296% (inactive)	120	-0.438 (inactive)	3.2e-05 (inactive)	0.00544 (inactive)	13.5% (inactive)	13.6% (inactive)
COc1ccc(-c2cc(C(=O)NCCc3ccccc3)no2)cc1OC	364	-23% (inactive)	-2.1% (inactive)	98.3	-58.5% (inactive)	105	-0.298 (inactive)	-2.2e-05 (inactive)	0.00599 (inactive)	7.88% (inactive)	-6.93% (inactive)
COc1cc(NC(=O)c2ccc(COCC(F)(F)F)o2)cc(OC)c1OC	753	-11.9% (inactive)	-25% (inactive)	116	-71% (inactive)	118	-0.553 (inactive)	-4.6e-05 (inactive)	0.00529 (inactive)	15.8% (inactive)	24.7% (inactive)
COc1ccccc1-c1cn[nH]c(=S)n1	428	1.6% (inactive)	4.2% (inactive)	93	-41.2% (inactive)	101	-0.576 (inactive)	2.7e-05 (inactive)	0.00535 (inactive)	-32.7% (inactive)	-25.8% (inactive)
C=CCc1cc(C(=O)N2CCCCC2)ccc1O	442	3.4% (inactive)	6.3% (inactive)	99.5	-96.3% (inactive)	118	-0.523 (inactive)	-0.000166 (inactive)	0.00415 (inactive)	5.94% (inactive)	-14% (inactive)
CCN(CC)S(=O)(=O)c1ccc(C(=O)Oc2ccc3c(c2)OCO3)cc1	603	-8.9% (inactive)	-5% (inactive)	108	-19.8% (inactive)	110	-0.477 (inactive)	1.4e-07 (inactive)	0.00717 (inactive)	1.83% (inactive)	9.42% (inactive)
Cc1ccc(CNC(=O)CCCn2c(=O)c3ccccc3n(CC(=O)NCc3ccco3)c2=O)cc1	451	-11.1% (inactive)	-4% (inactive)	114	-76.5% (inactive)	97.1	-0.509 (inactive)	-0.000209 (inactive)	0.00296 (inactive)	-6.73% (inactive)	-15.2% (inactive)
